MrgX1 antag – blocks BAM8-22 activation of human MrgX1 receptor | Q96LB2 | MRGX1-HEK293 calcium flux, Fluo-4, BAM8-22 antagonism; hits give low values | B-score at 10 µM | actives 1.3% (n = 310,000) | AID 588676;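 active means calcium-response B-score plate-corrected more than 3 library SD below zero, starting fluorescence within 5 deviations, no agonist response on first addition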;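 further: peak minus trough fluorescence over baseline after final BAM8-22 challenge near maximal dose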
Target sequence (Q96LB2 whole entry, looked up): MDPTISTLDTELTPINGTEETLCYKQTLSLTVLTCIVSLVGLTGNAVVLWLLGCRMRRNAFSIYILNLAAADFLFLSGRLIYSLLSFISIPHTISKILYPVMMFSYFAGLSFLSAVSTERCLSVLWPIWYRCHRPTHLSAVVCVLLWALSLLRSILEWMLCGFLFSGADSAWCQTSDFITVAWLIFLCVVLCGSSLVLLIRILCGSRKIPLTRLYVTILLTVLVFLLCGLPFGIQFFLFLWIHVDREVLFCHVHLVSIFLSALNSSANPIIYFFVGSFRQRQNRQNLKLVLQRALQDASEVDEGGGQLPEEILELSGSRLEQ
MrgX1 allo act – human MrgX1 positive allosteric modulation, primary screen; B-score at 10 µM; AID 588675; MrgX1-HEK293, Fluo-4 calcium flux, FDSS; hits give high values; actives 0.63% (n = 310,000); Q96LB2;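 active means plate-corrected calcium response at least 3 library SD above typical, normal starting fluorescence, not activating the receptor alone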;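 further: compound read alongside a low EC10 to EC30 dose of BAM8-22 agonist; peak minus trough fluorescence over baseline measured at the second addition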
RGS4 act – potentiators or activators of RGS4. HEK293 M3R/inducible RGS4, carbachol calcium flux Fluo4; hits give low values. B-score at 10 µM. actives 0.92% (n = 310,000);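 active means B-score of the integrated calcium signal more than 4 SD below the library mean, with starting fluorescence not abnormally high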;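 further: negative B-score means reduced calcium response which marks RGS4 activation or potentiation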
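Material: Inducible-RGS4 HEK293 cells carrying M3 receptor; also added: carbachol at ECmax as muscarinic agonist stimulus; incubation: compound preincubation 20 min at room temperature before agonist; signal: Fluo4-AM (2 µM) calcium-flux fluorescence, kinetic read; measure: integrated calcium ratio converted to B score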
RGS4 inh – human RGS4 inhibition | HEK293 M3R/RGS4 inducible, Fluo-4 calcium flux; hits give high values; triggered by carbachol at its EC20 | actives 0.45% (n = 310,000) | P49798 | AID 463165 | B-score at 10 µM;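 active means B-score, a plate-corrected calcium signal, over three deviations above library mean, with baseline fluorescence within five deviations of library mean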;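 further: RGS4 expression induced by doxycycline in cells with stable M3 receptor; B-score is computed from the integrated fluorescence ratio over baseline after carbachol; higher B-score means a larger calcium signal and so more RGS4 inhibition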
Target sequence (P49798 whole entry, looked up): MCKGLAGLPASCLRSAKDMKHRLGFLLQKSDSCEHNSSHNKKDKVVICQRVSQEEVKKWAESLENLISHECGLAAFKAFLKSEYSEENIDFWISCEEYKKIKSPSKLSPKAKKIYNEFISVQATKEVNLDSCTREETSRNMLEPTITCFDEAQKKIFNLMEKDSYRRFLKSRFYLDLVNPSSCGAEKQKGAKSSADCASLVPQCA
MrgX1 ag – activates human MrgX1 receptor signaling; B-score at 10 µM; Q96LB2; AID 588627; actives 0.44% (n = 310,000); MrgX1-HEK293 cells, Fluo-4 calcium fluorescence, agonist mode; hits give high values;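 active means calcium response B-score plate-corrected fluorescence ratio at least 3 library SD, with starting fluorescence B-score inside 5 SD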
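Material: MrgX1-expressing HEK293 cells; input: 15,000 cells per well; doses: test compound given as first of three sequential additions; schedule: overnight plating before 1 h dye loading; technique: Fluo-4 NW calcium-flux fluorescence, kinetic read; evaluation: baseline-normalised fluorescence change ratio, B-scored; control set: plate-wise positive and negative controls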
An asterisk follows results filed as active; i = inactive; . = no result shown. Only some compounds are listed: those with a hit (about 3.5% of all), similar ones and a draw of the others.

SMILES	MrgX1 antag	MrgX1 allo act	RGS4 act	RGS4 inh	MrgX1 ag
CSc1cccc(CN2CCCC(C(=O)Nc3cccc(-n4cccn4)c3)C2)c1 (stereo not drawn)	i	i	-7.3*	i	i
CCC(CC)C(=O)c1c[nH]c(C(=O)OC)c1	i	i	i	i	i
Cc1ccc2nc3sc(C(=O)Nc4ccc(N5CCOCC5)cc4)c(N)c3cc2c1	.	.	i	i	.
CCOC(=O)C1=C(C)N=c2s/c(=C/c3ccc(OCC(=O)O)cc3)c(=O)n2C1c1ccc(F)cc1 (stereo not drawn)	i	i	-8.3*	i	i
CC(C)C(OC(=O)c1nsc(Cl)c1Cl)C(=O)NC1CCCCC1 (stereo not drawn)	i	i	i	i	i
Cc1ccc(C(=O)NC(=S)NNC(=O)COc2ccc([N+](=O)[O-])cc2)cc1	i	6.9*	i	i	i
O=C(C1CCC(C(=O)N2CCc3ccccc32)CC1)N1CCc2ccccc21 (stereo not drawn)	i	i	i	i	i
COc1cc(C(=O)OCC(=O)N2CCN(C(C)=O)CC2)ccc1OCC(C)C	i	i	i	i	i
Clc1cccc(Cl)c1CO/N=C/c1cccs1	i	i	i	i	i
O=C(Nc1ccc(C(=O)O)cc1)/C(=C\C=C\c1ccccc1)NC(=O)c1ccccc1Br	i	i	-7.7*	i	i
COc1ccccc1N1CCN(C2CCN(C3CCC(c4ccccc4)CC3)CC2)CC1 (stereo not drawn)	i	9.1*	i	i	i
CC1=C(C)CS(=O)N(c2ccc(S(N)(=O)=O)cc2)C1 (stereo not drawn)	i	i	i	i	53*
COc1ccc(C(=O)NC(=S)NNC(=O)c2cnccn2)cc1OC	i	i	i	i	i
O=C(NNC(=O)C1CC2CCC1C2)c1sc2ccccc2c1Cl (stereo not drawn)	i	6.9*	i	i	i
COc1cc(/C=C/C(=O)O)cc(S(=O)(=O)Nc2cccc(SC)c2)c1OC	-6.3*	i	i	i	i
CC1(CCc2ccccc2)NC(=O)N(CC(=O)Nc2ccc3c(c2)OCCO3)C1=O (stereo not drawn)	i	i	i	i	i
O=S(=O)(c1ccc2c(c1)OCCO2)N1CCC(O)(c2ccc(Cl)cc2)CC1	i	i	i	i	i
Cc1c(Cl)c([N+](=O)[O-])nn1CC(=O)Nc1ccc2c(c1)OCO2	i	i	i	i	i
CCCN(CCC)CCOc1cc(C)ccc1C(C)C	i	i	i	i	i
CCC(=O)N(CCC(c1ccc(C)cc1)c1ccco1)Cc1ccco1 (stereo not drawn)	i	i	i	i	i
N/C(=N\OC(=O)Oc1ccccc1)c1ccc(Cl)cc1	i	i	-9.5*	i	i
CCC/C=C(\CCC)C(NS(=O)(=O)c1ccc(C(F)(F)F)cc1)c1ccccc1 (stereo not drawn)	i	i	-8.2*	i	i
Cc1ccc(Nc2nc(N)c([N+](=O)[O-])c(NCCO)n2)cc1	i	8*	i	i	i
COc1cc(/C=C2/C(=N)N3C(=NC2=O)SN=C3S(C)(=O)=O)ccc1OC(=O)c1ccco1	i	18*	i	i	i
CCOC(=O)c1cc2c(ccn2C)n1Cc1ccccc1Cl	i	i	-7.3*	i	i
SMILES	MrgX1 antag	MrgX1 allo act	RGS4 act	RGS4 inh	MrgX1 ag
CC(C)c1ccc(/C=C/C(=O)NCc2ccc(S(N)(=O)=O)cc2)cc1	-6.8*	i	i	i	i
Cc1ccc(-n2c(C)cc(/C=C3\NC(=O)NC3=O)c2C)c(C)c1	i	i	-7.6*	i	i
CC1CCN(CCCCOc2ccc([N+](=O)[O-])cc2)CC1	i	i	-7.3*	i	i
CCOc1ccc(N=c2scc(-c3ccc(OC)cc3)n2CCO)cc1	i	i	i	i	i
Cc1ccc(C2(c3ccc(C)cc3)CC2C(=O)Nc2ccc([N+](=O)[O-])cc2O)cc1 (stereo not drawn)	-4.5*	i	i	i	i
Cc1ccc(-c2nn(-c3ccccc3)cc2C=C2C(=O)CC(C)(C)CC2=O)cc1	i	i	i	11*	i
CCOC(=O)C1CCN(C(=O)c2ccc3c(Cl)c4c(nc3c2)CCCC4)CC1	i	i	i	i	i
Nc1ccc(N=Nc2ccccc2)c2cccnc12	i	i	i	5*	i
O=C(Nc1ccccc1N1CCOCC1)c1ccccc1NS(=O)(=O)c1ccc(F)c(F)c1	i	i	i	i	i
CN(Cc1cccs1)C(=O)CCc1c[nH]c2ccccc12	i	i	i	i	i
O/N=C/c1nc2cc(Cl)ccc2o1	i	9.4*	i	i	i
CCN(CCn1cccn1)C(=O)C1CCC(=O)N(CCc2cccc(F)c2)C1 (stereo not drawn)	i	i	i	i	i
CCc1cc(=O)[nH]c(SCc2cccnc2)n1	i	i	i	i	i
COc1ccc(/C=C/C(=O)c2ccc3ccccc3c2O)cc1CN1CCOCC1	-4.7*	i	i	i	i
Cc1ccc(S(=O)(=O)Oc2ccc(/C=N/N=C3/NC(=O)C(CC(=O)O)S3)cc2)cc1[N+](=O)[O-] (stereo not drawn)	i	i	i	i	i
NC(=S)NN=C1C2CC3CC(C2)CC1C3	i	8.6*	i	i	i
Cc1ccc2c(c1)N(C(=O)CSc1nncn1C)C(C)(C)c1ssc(=S)c1-2	i	i	-8.7*	i	i
Cc1occc1-c1nnc(SCC(=O)N2CCOCC2)n1CCc1ccccc1	i	i	-7.3*	i	i
COc1ccc(C(CNC(=O)C(=O)Nc2ccc3c(c2)OCO3)N2CCN(C)CC2)cc1 (stereo not drawn)	-6.2*	i	i	i	i
CC(C)OC(=O)c1cc2c(ccn2C)n1CC(=O)N(Cc1ccccc1)c1ccc(F)cc1	i	i	i	i	i
CCNc1ccc(C(=O)OCC)cc1NC(=O)c1cccc(N(C)C)c1	i	i	i	i	i
Cc1cccc(C)c1OCC(O)Cn1c2ccccc2c2ccccc21 (stereo not drawn)	i	i	-7.1*	i	i

From PubChem BioAssay
